The results in this text go back to publication PMC8941156 (Heliyon, 2022).

The nature of data set [1]: Single dose oral pharmacokinetic study of rubraxanthone in mice. The following applies: mouse, plasma, 700 mg/kg. Format: in vivo. In a few lines: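 Mice (7–8 weeks, 20 ± 5 g) were given a fresh suspension in virgin coconut oil orally. Under isoflurane, mandibular-vein blood was taken from six mice per time point over 0–24 h into lithium heparin, and plasma was stored at −80 °C. Plasma was extracted by acetonitrile precipitation with α-mangostin internal standard and read by UHPLC-DAD (0.128–5 µg/mL calibration). Non-compartmental analysis used trapezoidal AUC and Ke from log-linear regression of the last four points (3–5.5 h), reported as mean ± SD.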

Data set [2] is described as follows: Stability of rubraxanthone in mice plasma. The following applies: for freeze–thaw stability, % diff: mice plasma, three freeze–thaw rounds. It counts as in vitro ADME. The gist of the method: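 Blank mouse plasma was spiked at medium and high QC levels, extracted by acetonitrile precipitation with α-mangostin internal standard, and quantified by UHPLC-DAD at 243 nm. For freeze–thaw, four replicate samples per level went through three cycles. Post-preparative and plasma stability came from eight replicates per level. Results are given as % difference.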

Consider `COc1c(O)cc2oc3cc(O)cc(O)c3c(=O)c2c1C/C=C(\C)CCC=C(C)C` [rubraxanthone, 1,3,6,trihydroxy-8-geranyl-7-methoxy xanthone], for which, in data set [1], the apparent clearance (CL/F) was 18.7 mL/min/kg, the Tmax was 1.5 ± 0.99 h, the half-life was 6.72 ± 1.29 h and the k el is 2.78e-05 s⁻¹. For the same compound, the “freeze–thaw stability, % diff” value in data set [2] (HC sample (3.750 μg/mL)) came out at 5.9%. Moreover, the “freeze–thaw stability, % diff” value in data set [2] (MC sample (2.067 μg/mL)) was found to be 0.49%. Also, the “post-preparative and plasma stability” value in data set [2] (plasma kept at ambient temperature for 24 h before or after extraction vs plasma kept at -20 °C, MC and HC samples) is recorded as “stable”.

The term CL/F denotes clearance divided by bioavailability, as obtained after extravascular dosing. The Tmax is the time at which the peak concentration occurs. The half-life is the time needed for the level to fall by half in the phase considered. Low values mean rapid decline, high ones slow decline.
